Source: ChEMBL document CHEMBL3045604, “Phytotoxicity of sarmentine isolated from long pepper (Piper longum) fruit” (J Agric Food Chem, 2010)
Active and inactive are the calls of the source. No cut-off for these calls is given here.

Assays:
Echinochloa crus-galli [1] = test: (§1) Phytotoxicity against Echinochloa crus-galli (barnyard grass) assessed as mortality measured after 3 days at 5 mg/ml by foliar spraying; format: functional; conditions: for mortality at 5000 µg/mL: 72 h
How it was run: (§2)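 Whole plants sprayed on the foliage with freshly prepared test solution at 5 mg/mL. Spray volume was matched to foliar surface area, roughly 1 to 3 mL per pot. One or two pots were treated per species, depending on foliar area and plant availability.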

Oryza sativa = test: Herbicidal activity against Oryza sativa (rice) (M-104) Oryza sativa L assessed as mortality measured after 3 days at 5 mg/ml by foliar spraying; format: organism-based; conditions: in vivo, other, 72 h; how it was run: as §2
Rumex crispus = test: Phytotoxicity against curly dock Rumex crispus assessed as mortality measured after 3 days at 5 mg/ml by foliar spraying; format: functional; conditions: 72 h; how it was run: as §2
Solanum nigrum = test: Phytotoxicity against Solanum nigrum (black nightshade) assessed as mortality measured after 3 days at 5 mg/ml by foliar spraying; format: functional; conditions: 72 h; how it was run: as §2
Mutarda arvensis = test: Phytotoxicity against wild mustard Sinapis arvensis assessed as mortality measured after 3 days at 5 mg/ml by foliar spraying; format: functional; conditions: 72 h; how it was run: as §2
Poa annua = test: Phytotoxicity against annual bluegrass Poa annua assessed as mortality measured after 3 days at 5 mg/ml by foliar spraying; format: functional; conditions: 72 h; how it was run: as §2
Chenopodium album = test: Phytotoxicity against Chenopodium album assessed as mortality measured after 3 days at 5 mg/ml by foliar spraying; format: functional; conditions: 72 h; how it was run: as §2
Taraxacum officinale = test: Phytotoxicity against dandelion Taraxacum officinale (dandelion) assessed as mortality measured after 3 days at 5 mg/ml by foliar spraying; format: functional; conditions: 72 h; how it was run: as §2
Leptochloa = test: Phytotoxicity against Leptochloa fascicularis (sprangletop) assessed as mortality measured after 3 days at 5 mg/ml by foliar spraying; format: functional; conditions: 72 h; how it was run: as §2
Cyperus difformis = test: Phytotoxicity against sedge Cyperus difformis assessed as mortality measured after 3 days at 5 mg/ml by foliar spraying; format: functional; conditions: 72 h; how it was run: as §2
Erigeron canadensis = test: Phytotoxicity against Conyza canadensis (horseweed)assessed as mortality measured after 3 days at 5 mg/ml by foliar spraying; format: functional; conditions: 72 h; how it was run: as §2
Digitaria sanguinalis = test: Phytotoxicity against Digitaria sanguinalis (hairy crabgrass) assessed as mortality measured after 3 days at 5 mg/ml by foliar spraying; format: functional; conditions: 72 h; how it was run: as §2
Convolvulus arvensis = test: Phytotoxicity against Convolvulus arvensis assessed as mortality measured after 3 days at 5 mg/ml by foliar spraying; format: functional; conditions: 72 h; how it was run: as §2
Echinochloa crus-galli [2] = test: as §1; format: functional; conditions: 72 h; how it was run: as §2
Amaranthus retroflexus = test: Phytotoxicity against Amaranthus retroflexus assessed as mortality measured after 3 days at 5 mg/ml by foliar spraying; format: functional; conditions: 72 h; how it was run: as §2

SMILES | mortality at 5000 µg/mL (Echinochloa crus-galli [1]) [%] | further results
CCCCCCC/C=C/C(=O)N1CCCCCC1 | 80 | –
CCCCCCCCCC(=O)N1CCCCC1 [N-(DECANOYL)PIPERIDINE] | 80 | –
O=C(/C=C/c1ccccc1)N1CCCCC1 | 40 | –
CCCCCCCCCC(=O)N1CCCCCC1 [N-(DECANOYL)HEXAMETHYLENEIMINE] | 80 | –
CCCCC/C=C\C=C\C(=O)N1CCCCCC1 [(2E,4Z-DECADIENOYL)HEXAMETHLENEIMINE] | 80 | –
C1CCNC1 | – | mortality (Echinochloa crus-galli [1]): inactive
CCCCCCC/C=C/C(=O)N1CCCC1 | 80 | –
CCCCCCC/C=C/C(=O)O [2E-DECENOIC ACID] | 80 | –
CCCCCCC/C=C/C(=O)N1CCCCC1 | 80 | –
O=C(O)/C=C/c1ccccc1 [CINNAMIC ACID] | 60 | –
O=C(/C=C/c1ccccc1)N1CCCC1 | 80 | –
CCCCCCCCCC(=O)O [DECANOIC ACID] | 80 | –
CCCCCCC/C=C/C(=O)NC1CCCC1 | < 20 | –
C1CCCNCC1 | – | mortality (Echinochloa crus-galli [1]): inactive
CCCCC/C=C\C=C\C(=O)NC1CCCC1 | < 20 | –
O=C(/C=C/c1ccccc1)NC1CCCC1 | < 20 | –
C1CCNCC1 | – | mortality (Echinochloa crus-galli [1]): inactive
CCCCC/C=C\C=C\C(=O)N1CCCC1 [(2E,4Z-DECADIENOYL)PYRROLIDINE] | 80 | –
CCCCCCCCCC(=O)N1CCCC1 [N-(DECANOYL)PYRROLIDINE] | 80 | –
CCCCC/C=C\C=C\C(=O)OCC | < 20 | –
O=C(/C=C/c1ccccc1)N1CCCCCC1 | < 20 | –
CCCCCCCCCC(=O)NC1CCCC1 [N-CYCLOPENTYLDECANAMIDE] | < 20 | –
CCCCC/C=C/C=C/C(=O)N1CCCC1 [SARMENTINE] | 80 | mortality (Oryza sativa): Not Active; mortality at 5000 µg/mL (Rumex crispus): 80%; mortality at 5000 µg/mL (Solanum nigrum): 80%; mortality at 5000 µg/mL (Mutarda arvensis): 80%; mortality at 5000 µg/mL (Poa annua): 80%; mortality at 5000 µg/mL (Chenopodium album): 80%; mortality at 5000 µg/mL (Taraxacum officinale): 80%; mortality at 5000 µg/mL (Leptochloa): 80%; mortality at 5000 µg/mL (Cyperus difformis): 20%; mortality at 5000 µg/mL (Erigeron canadensis): < 20%; mortality at 5000 µg/mL (Digitaria sanguinalis): 80%; mortality at 5000 µg/mL (Convolvulus arvensis): 80%; mortality at 5000 µg/mL (Echinochloa crus-galli [2]): 80%; mortality at 5000 µg/mL (Amaranthus retroflexus): 80%
NC1CCCC1 | – | mortality (Echinochloa crus-galli [1]): inactive
CCCCC/C=C\C=C\C(=O)N1CCCCC1 [(2E,4Z-DECADIENOYL)PIPERIDINE] | 80 | –
